Measured values as given in ChEMBL document CHEMBL1145995, “Tricyclic benzimidazoles as potent poly(ADP-ribose) polymerase-1 inhibitors” (J Med Chem, 2003).
Values belong to the compound of their own block, whether it stands above or below them.

Tests used:
A549 [1] = assay: Concentration that gives 50% growth inhibition (topotecan alone/ (topotecan + 0.4 uM of compound)) in A549 cells; format: functional, Homo sapiens
Summary of the method: (§1)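 A549 cells exposed to temozolomide (TM) or topotecan (TP), each with or without 0.4 μM PARP inhibitor. […] PF50 = GI50 of cytotoxic agent alone ÷ GI50 with inhibitor. Values are the average of two independent experiments.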

A549 [2] = assay: Concentration that gives 50% growth inhibition in A549 cells, activity expressed as PF50 (TM); format: functional, Homo sapiens; summary of the method: as §1
[3] = biological target: T1, Poly [ADP-ribose] polymerase 1 (Homo sapiens, UniProt P09874); assay: Inhibitory activity against human full length Poly (ADP-ribose) polymerase 1
T1 sequence (P09874 whole entry): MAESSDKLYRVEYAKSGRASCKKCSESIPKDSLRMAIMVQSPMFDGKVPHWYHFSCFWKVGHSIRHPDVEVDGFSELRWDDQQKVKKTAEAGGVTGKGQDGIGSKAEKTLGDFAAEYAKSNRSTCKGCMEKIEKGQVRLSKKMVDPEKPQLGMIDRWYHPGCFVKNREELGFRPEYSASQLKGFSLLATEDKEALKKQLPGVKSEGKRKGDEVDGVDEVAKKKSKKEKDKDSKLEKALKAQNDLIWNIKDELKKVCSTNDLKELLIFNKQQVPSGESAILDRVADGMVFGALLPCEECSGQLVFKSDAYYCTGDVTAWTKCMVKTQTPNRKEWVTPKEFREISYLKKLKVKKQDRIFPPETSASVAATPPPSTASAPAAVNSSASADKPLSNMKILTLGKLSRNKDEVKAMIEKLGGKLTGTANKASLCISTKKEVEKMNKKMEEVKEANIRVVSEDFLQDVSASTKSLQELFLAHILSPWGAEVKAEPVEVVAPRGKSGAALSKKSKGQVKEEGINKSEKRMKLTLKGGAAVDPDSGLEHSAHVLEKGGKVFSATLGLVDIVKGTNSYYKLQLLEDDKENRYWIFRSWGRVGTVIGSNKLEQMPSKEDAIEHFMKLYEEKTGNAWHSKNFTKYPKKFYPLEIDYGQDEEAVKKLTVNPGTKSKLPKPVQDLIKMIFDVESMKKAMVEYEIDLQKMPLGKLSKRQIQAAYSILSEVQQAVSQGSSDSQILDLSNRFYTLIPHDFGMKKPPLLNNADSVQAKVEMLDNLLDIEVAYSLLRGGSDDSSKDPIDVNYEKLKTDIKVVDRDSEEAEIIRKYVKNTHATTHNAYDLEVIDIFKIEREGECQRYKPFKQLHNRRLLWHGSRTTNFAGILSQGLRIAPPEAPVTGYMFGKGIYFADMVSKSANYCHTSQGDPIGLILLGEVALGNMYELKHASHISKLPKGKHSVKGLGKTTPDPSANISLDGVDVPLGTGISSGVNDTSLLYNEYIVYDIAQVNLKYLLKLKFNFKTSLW

LoVo [4] = assay: Concentration that gives 50% growth inhibition in LoVo cells, activity expressed as GI50; format: functional; details: Homo sapiens
A549 [5] = assay: Concentration that gives 50% growth inhibition (temozolomide alone/ (temozolomide + 0.4 uM of compound)) in A549 cells; format: functional, Homo sapiens; summary of the method: as §1
LoVo [6] = assay: Potentiation of temozolomide in LoVo cells by 0.40 uM compound (TM); format: functional, Homo sapiens
LoVo [7] = assay: Potentiation of topotecan in LoVo cells, by 0.40 uM compound (TP); format: functional, Homo sapiens
A549 [8] = assay: Enhancement factor of 200 uM temozolomide by 0.4 uM PARP inhibitor in A549 cells
[9] = biological target: T1, Poly [ADP-ribose] polymerase 1; assay: Inhibitory activity against human full length Poly (ADP-ribose) polymerase 1 at 100 uM
Summary of the method: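 Human full-length PARP-1 enzyme assay. Tested at a single concentration of 100 μM, reported as percent inhibition instead of a Ki value.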

A549 [10] = assay: Effect on NAD+ depletion (% remaining versus vehicle control) in presence of MNNG (25 uM) at 0.03 uM compound concentration in A549 cells; format: functional, Homo sapiens
Summary of the method: (§2)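 A549 cells treated with vehicle, with 25 μM MNNG (subtoxic DNA alkylation), or with 25 μM MNNG plus inhibitor at 0.006–11 μM. Cellular NAD+ measured by an enzyme recycling method and expressed as % remaining relative to vehicle-treated cells without DNA damage.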

A549 [11] = assay: Percent ADP-ribose polymer formation in presence of MNNG (25 uM) at 0..4 uM compound concentration in A549 cells; format: functional, Homo sapiens
Summary of the method: (§3)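 A549 cells treated with vehicle, with 25 μM MNNG, or with 25 μM MNNG plus inhibitor at 0.006–11 μM. ADP-ribose polymer quantified by HPLC and expressed as % of the polymer formed with 25 μM MNNG alone.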

A549 [12] = assay: Percent ADP-ribose polymer formation in presence of MNNG (25 uM) at 0..03 uM compound concentration in A549 cells; format: functional, Homo sapiens; summary of the method: as §3
A549 [13] = assay: Percent ADP-ribose polymer formation in presence of MNNG (25 uM) at 0..006 uM compound concentration in A549 cells; format: functional, Homo sapiens; summary of the method: as §3
A549 [14] = assay: Percent ADP-ribose polymer formation in presence of MNNG (25 uM) at 11 uM compound concentration in A549 cells; format: functional, Homo sapiens; summary of the method: as §3
A549 [15] = assay: Effect on NAD+ depletion (% remaining versus vehicle control) in presence of MNNG (25 uM) at 0.006 uM compound concentration in A549 cells; format: functional, Homo sapiens; summary of the method: as §2
A549 [16] = assay: Effect on NAD+ depletion (% remaining versus vehicle control) in presence of MNNG (25 uM) at 0.15 uM compound concentration in A549 cells; format: functional, Homo sapiens; summary of the method: as §2
A549 [17] = assay: Concentration that gives 50% growth inhibition in A549 cells, activity expressed as PF50 (TP) at 0.006 uM; format: functional, Homo sapiens
Summary of the method: (§4)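 A549 cells given topotecan alone or together with the PARP inhibitor at the listed concentration. PF50 (TP) = GI50 of topotecan alone ÷ GI50 of topotecan with inhibitor.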

A549 [18] = assay: Effect on NAD+ depletion (% remaining versus vehicle control) in presence of MNNG (25 uM) at 0.4 uM compound concentration in A549 cells; format: functional, Homo sapiens; summary of the method: as §2
A549 [19] = assay: Concentration that gives 50% growth inhibition in A549 cells, activity expressed as PF50 (TP) at 0.4 uM; format: functional, Homo sapiens; summary of the method: as §4
A549 [20] = assay: Concentration that gives 50% growth inhibition in A549 cells, activity expressed as PF50 (TP) at 0.03 uM; format: functional, Homo sapiens; summary of the method: as §4
A549 [21] = assay: Concentration that gives 50% growth inhibition in A549 cells, activity expressed as PF50 (TP) at 0.15 uM; format: functional, Homo sapiens; summary of the method: as §4
A549 [22] = assay: Effect on NAD+ depletion (% remaining versus vehicle control) in presence of MNNG (25 uM) at 11 uM compound concentration in A549 cells; format: functional, Homo sapiens; summary of the method: as §2
A549 [23] = assay: Percent ADP-ribose polymer formation in presence of MNNG (25 uM) at 0..15 uM compound concentration in A549 cells; format: functional, Homo sapiens; summary of the method: as §3
LoVo [24] = assay: Potentiation of topotecan in LoVo cells by 0.40 uM compound (TP); format: functional, Homo sapiens

Ki [3]: 45 nM
SMILES: Cc1nc2cccc3c2n1CCNC3=O
PF50 (A549 [1]): 1.2 | PF50 (A549 [2]): 1.1

SMILES: O=C1NCCn2c(-c3ccccc3)nc3cccc1c32
PF50 (A549 [1]): 1.5

GI50 (LoVo [4]): > 50 µM
SMILES: CN(C)Cc1cccc(-c2nc3cccc4c3n2CCNC4=O)c1
PF50 (A549 [1]): 1.8 | PF50 (A549 [5]): 1.4 | PF50 (LoVo [6]): 2 | PF50 (LoVo [7]): 1.5

SMILES: O=C1NCCn2c(-c3cccc4ccccc34)nc3cccc1c32
PF50 (A549 [1]): 1.4

SMILES: O=C1NCCn2c(-c3cccc(C(F)(F)F)c3)nc3cccc1c32
PF50 (A549 [1]): 1.7

SMILES: O=C1NCCn2c(-c3cccc(CO)c3)nc3cccc1c32
EF200 (A549 [8]): 1.2

SMILES: O=C1NCCn2c(-c3ccc(CO)cc3)nc3cccc1c32
EF200 (A549 [8]): 1.5

SMILES: CN1CCn2c(-c3cccc4ccccc34)nc3cccc(c32)C1=O
EF200 (A549 [8]): 1.1 | inhibition [9]: 40%

SMILES: O=C1NCCn2c(-c3ccccc3Cl)nc3cccc1c32
PF50 (A549 [1]): 1.3

GI50 (LoVo [4]): 7.9 µM
SMILES: O=C1NCCn2c(-c3ccc(Cl)cc3)nc3cccc1c32
PF50 (A549 [1]): 2 | PF50 (A549 [5]): 1.5 | PF50 (LoVo [6]): 2.1 | PF50 (LoVo [7]): 1.5

GI50 (LoVo [4]): 11.2 µM
SMILES: CN(C)Cc1ccc(-c2nc3cccc4c3n2CCNC4=O)cc1
Remaining (A549 [10]): 75% | Formation (A549 [11]): 13% | Formation (A549 [12]): 38% | PF50 (A549 [1]): 2 | Formation (A549 [13]): 85% | Formation (A549 [14]): 5.5% | PF50 (A549 [5]): 2.2 | Remaining (A549 [15]): 65% | PF50 (LoVo [6]): 5.4 | Remaining (A549 [16]): 85% | PF50 (A549 [17]): 1.6 | Remaining (A549 [18]): 88% | PF50 (A549 [19]): 2.3 | PF50 (A549 [20]): 1.9 | PF50 (A549 [21]): 2.1 | Remaining (A549 [22]): 99% | Formation (A549 [23]): 20% | PF50 (LoVo [24]): 1.7
